Laboratory results taken from paper PMC7265153 (The Journal of infection, 2019).
Values after ≈ are worked out from the molar mass of the structure shown. Values joined by “and” are separate entries in the source; they are usually repeats but may differ in a detail not shown here. Equal values may be shown once. Read-outs that look alike come from different tables or passages of the source. Where a SMILES comes first, the peptide text is derived from it. Bridges are numbered along the chain shown (N, C = ends). [ ]: non-standard residue; d: D form. The star is where a group is joined. X1 = CC[C@H](C)CCCCC(=O)*; Dab = NCC[C@H](N)C(=O)O

How the values were obtained:
[1] = test system: XDR P. aeruginosa; format: cell-based, Pseudomonas aeruginosa
[2] = test system: XDR P. aeruginosa; test: Plasma AUC/MIC, fAUC/MIC of formed colistin and attainment of PK/PD targets; format: in vivo, human
[3] = test system: XDR P. aeruginosa; format: in vivo, human
[4] = Acute kidney injury; format: in vivo, human; settings: for AKI at EOT: F (Failure) / AKI at EOT: I (Injury) / AKI at EOT: R (Risk): among patients with AKI
[5] = cited from earlier work
[6] = test system: P. aeruginosa; settings: study performed in Spain; cited from earlier work
[7] = test system: MDR-GNB; settings: cited from earlier work
[8] = in vivo; cited from earlier work
[9] = test system: P. aeruginosa; format: cell-based; settings: Pseudomonas aeruginosa
Method in brief: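 Extremely drug-resistant clinical isolates from patients with urinary tract infection. Species identification and susceptibility testing were done by microdilution on the automated breakpoint panel for non-fermenting Gram-negative bacteria. Colistin MIC was determined by microdilution in cation-adjusted Mueller-Hinton broth, with isolates scored susceptible at MIC ≤ 2 mg/L per CLSI.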

[10] = CMS ≥ 6 million IU/day (n = 12)
[11] = included patients with clinical failure (n = 2)
[12] = all patients, RIFLE class among patients with AKI

## CC[C@H](C)CCCCC(=O)N[C@@H](CCN)C(=O)N[C@H](C(=O)N[C@@H](CCN)C(=O)N[C@H]1CCNC(=O)[C@H]([C@@H](C)O)NC(=O)[C@H](CCN)NC(=O)[C@H](CCN)NC(=O)[C@H](CC(C)C)NC(=O)[C@@H](CC(C)C)NC(=O)[C@H](CCN)NC1=O)[C@@H](C)O [colistin] (X1-[Dab]T[Dab][Dab][Dab][dL]L[Dab][Dab]T; lactam 4-C)
[1]
  MIC50: 0.5 µg/mL (≈ 0.428 µM)
  MIC90: 2 µg/mL (≈ 1.71 µM)
[2]; 7/19 patients
  patients with microbiological clearance who had reached an AUC/MIC of 60 mg·h/L: 36.8%
[2]; 9 patients diagnosed with pyelonephritis
  patients with pyelonephritis reaching Css,avg above 2.5 mg/L: none of them reached a Css,avg above 2.5 mg/L
[2]; 9 patients diagnosed with pyelonephritis, 1 patient
  patients with pyelonephritis achieving AUC/MIC > 60 mg·h/L: 11.1%
[2]; CMS < 3 million IU/day (n = 6)
  AUC/MIC > 60 mg∙h/L: 2 (33.3) n (%)
[2]; CMS ≥ 3 million IU/day (n = 9)
  AUC/MIC > 60 mg∙h/L: 1 (11.1) n (%)
[2]; [10]
  AUC/MIC > 60 mg∙h/L: 5 (41.7) n (%)
[2]; CMS ≥ 9 million IU/day (n = 6)
  AUC/MIC > 60 mg∙h/L: 3 (50) n (%)
[2]; all patients n = 33
  AUC/MIC ≥ 60 mg∙h/L: 11 (33.3) n (%)
[2]; all patients n = 33, unbound fraction 0.5, mean ± standard deviation, SD
  fAUC/MIC: 30.2 ± 28.2
[2]; included patients with clinical cure (n = 31), median (interquartile range)
  fAUC/MIC: 21.5 (5.04–124.8)
[2]; [11]
  Css > 2,5 mg/L: 1 (50) 1 (50) n (%)
[2]; included patients with clinical failure (n = 2), median (interquartile range)
  fAUC/MIC: 47.4 (7.44–87.4)
[2]; patients treated with colistin alone, clinical cure (n=17)
  Css > 2,5 mg/L: 1 (5.9) n (%)
[2]; patients treated with colistin alone, clinical cure (n=17), median (interquartile range)
  fAUC/MIC: 16.8 (4.8–81.6)
[2]; patients with AKI at EOT (n = 10), median (interquartile range)
  fAUC/MIC: 48.4 (14.4–124.8)
[2]; patients without AKI at EOT (n = 23), median (interquartile range)
  fAUC/MIC: 13.7 (4.8–58.1)
[3]; during the next 30 days after treatment
  emergence of colistin-resistant isolates: no colistin-resistant isolates were detected
[4]; multivariate logistic regression, P = 0.074
  Odds ratio (95% CI) of Css for nephrotoxicity at EOT: 4.36 (0.86–20)
[5]; 11 of 12 patients treated with CMS
  patients with colistin in urine much higher than in plasma: 91.7%
[5]; 12 patients treated with CMS, maximum
  concentrations of formed colistin in urine: up to 95.4 mg/L
[5]; 12 patients treated with CMS, median (IQR <0.2–1.4 mg/L)
  concentrations of formed colistin in plasma: 900 ng/mL
[5]; assumed for reaching steady state
  half-life: approximately 14 h
[5]; human plasma
  unbound fraction for colistin in human plasma: 0.5
[6]
  MIC50/90 values: 2 µg/mL (≈ 1.71 µM)
[7]; retrospective study, low-dose colistin
  clinical cure rate in patients diagnosed with UTI: 83.3%
[8]
  Css,avg associated with a higher risk of AKI at EOT: > 2420 ng/mL
  rate of colistin-associated nephrotoxicity: 40–50%

## CC(C)(O/N=C(\C(=O)N[C@@H]1C(=O)N2C(C(=O)[O-])=C(C[n+]3ccccc3)CS[C@H]12)c1csc(N)n1)C(=O)O [ceftazidime]
[9]
  MIC: 16 µg/mL (≈ 29.3 µM)

## Colistimethate sodium [CMS]
[3]; 9 patients diagnosed with pyelonephritis, six (66.7%) on combined therapy
  Clinical cure in patients with pyelonephritis: All of them achieved clinical cure
[3]; 23 patients with microbiological follow up
  Microbiological clearance: 19 (82.6) n (%)
[3]; CMS < 3 million IU/day (n = 6)
  Clinical cure: 6 (100) n (%)
[3]; CMS ≥ 3 million IU/day (n = 9)
  Clinical cure: 8 (88.9) n (%)
[3]; [10]
  Clinical cure: 11 (91.7) n (%)
[3]; CMS ≥ 9 million IU/day (n = 6)
  Clinical cure: 6 (100) n (%)
[3]; all patients n = 33 (42.4% on combined antibiotic therapy)
  Clinical cure: 31 (93.9) n (%)
[4]; CMS < 3 million IU/day (n = 6)
  AKI at EOT: 2 (33.3) n (%)
  AKI at EOT: F (Failure): 0 (0) n (%)
  AKI at EOT: I (Injury): 1 (50) n (%)
  AKI at EOT: R (Risk): 1 (50) n (%)
[4]; CMS ≥ 3 million IU/day (n = 9)
  AKI at EOT: 3 (33.3) n (%)
  AKI at EOT: F (Failure): 1 (33.3) n (%)
  AKI at EOT: I (Injury): 2 (66.6) n (%)
  AKI at EOT: R (Risk): 0 (0) n (%)
[4]; [10]
  AKI at EOT: 4 (33.3) n (%)
  AKI at EOT: F (Failure): 0 (0) n (%)
  AKI at EOT: I (Injury): 3 (75) n (%)
  AKI at EOT: R (Risk): 1 (25) n (%)
[4]; CMS ≥ 9 million IU/day (n = 6)
  AKI at EOT: 1 (16.7) n (%)
  AKI at EOT: F (Failure): 1 (100) n (%)
  AKI at EOT: I (Injury): 0 (0) n (%)
  AKI at EOT: R (Risk): 0 (0) n (%)
[4]; all patients n = 33, RIFLE criteria
  AKI at the end of treatment: 10 (30.3%) n (%) and 10 (30.3) n (%)
[4]; [12]
  AKI at the end of treatment: F (Failure): 2 (22.2) n (%)
  AKI at the end of treatment: I (Injury): 5 (55.5) n (%)
[4]; included patients with clinical cure (n = 31)
  AKI at end of treatment: 9 (29) n (%)
[4]; [11]
  AKI at end of treatment: 1 (50) n (%)
[5]
  CMS dose eliminated in the urine: 60–70%
[5]; young volunteers, single dose of 1 million IU (80 mg) CMS
  rate of CMS conversion into colistin: 30%
[5]; young volunteers, single dose of 1 million IU (80 mg) CMS, on average
  CMS excreted in urine: 70%
[7]; 13 patients with UTI caused by XDR P. aeruginosa
  Clinical cure: 84.6%
[7]; recent clinical studies
  rate of clinical cure in UTI caused by MDR-GNB: 50 to 92%

## C[C@@H](O)[C@H]1C(=O)N2C(C(=O)O)=C(S[C@@H]3CN[C@H](C(=O)N(C)C)C3)[C@H](C)[C@H]12 [meropenem]
[9]
  MIC: ≥ 8 µg/mL

## NCC[C@H](O)C(=O)N[C@@H]1C[C@H](N)[C@@H](O[C@H]2O[C@H](CN)[C@@H](O)[C@H](O)[C@H]2O)[C@H](O)[C@H]1O[C@H]1O[C@H](CO)[C@@H](O)[C@H](N)[C@H]1O [amikacin]
[9]
  MIC: 16 µg/mL (≈ 27.3 µM)
